Assays:
Mus musculus [1] = assay: Percent blood glucose level in mice 4 hours after peroral administration of compound (100 mg/kg); type: functional
In short: (§1)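 Viable yellow obese diabetic mice, six per group, gavaged with 100 mg/kg in saline-2% Emulphor; six vehicle-gavaged controls. Tail blood taken before dosing and at 2 and 4 h. Glucose measured by glucose oxidase method on an autoanalyzer. Values expressed as percent of zero time, mean ±SE of six mice. Significance versus controls by Student's t test, p < 0.05.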

Mus musculus [2] = assay: Percent blood glucose level in mice 2 hours after peroral administration of compound (100 mg/kg); type: functional; in short: as §1

Structure (SMILES) | Blood glucose (Mus musculus [1]) [%] | Blood glucose (Mus musculus [2]) [%]
COc1cccc(C(=O)C[n+]2ccn(C(C)C)c2)c1.[Br-] | 83 | 79
Cc1ccccc1C(=O)C[n+]1ccn(C)c1.[Br-] | 87 | 80
Cc1ccc(C(=O)C[n+]2cc3ccccc3cn2)cc1.[Br-] | 108 | 115
Cc1ccc(C(=O)C[n+]2ccncc2)cc1.[Br-] | 112 | 122
Cc1n(C)cc[n+]1CC(=O)c1ccccc1.[Cl-] | 81 | 90
Cn1cc[n+](C(C(=O)c2ccccc2)c2ccccc2)c1.[Cl-] (stereo not drawn) | 83 | 94
COc1ccc(C(=O)C[n+]2ccn(C)c2)cc1OC.[Br-] | 81 | 86
COc1cc(OC)cc(C(=O)C[n+]2ccoc2)c1.[Br-] | 97 | 95
Cn1cc[n+](CC(=O)c2ccc3ccccc3c2)c1.[Br-] | 99 | 89
C[n+]1ccn(CC(=O)c2ccccc2)c1.[Br-] | 71 | 74
Cn1cc[n+](C(C)(C)C(=O)c2ccccc2)c1.[Br-] | 113 | 104
COc1ccc(OC)c(C(=O)C[n+]2ccn(C)c2)c1.[Br-] | 86 | 78
Cn1cc[n+](CC(=O)c2ccc(Cl)c(Cl)c2)c1.[Br-] | 79 | 94
CCc1ccc(C(=O)C[n+]2ccn(C)c2)cc1.[Br-] | 88 | 77
Cn1cc[n+](CC(=O)c2ccc(Cl)cc2)c1.[Br-] | 93 | 94
COc1cc(OC)cc(C(=O)C[n+]2ccn(C)c2)c1.[Br-] | 69 | 83
COc1cccc(C(=O)C[n+]2ccn(-c3ccccc3)c2)c1.[Br-] | 91 | 96
COc1cccc(C(=O)C[n+]2ccsc2)c1.[Br-] | 123 | 105
Cc1cccc(C(=O)C[n+]2ccn(C)c2)c1.[Br-] | 73 | 78
Cn1cc[n+](CC(=O)c2ccc(C#N)cc2)c1.[Br-] | 106 | 105

Structure (SMILES) | Blood glucose (Mus musculus [1]) [%] | Blood glucose (Mus musculus [2]) [%]
Cc1ccc(C(=O)C[n+]2ccn(C)c2)c(C)c1.[Br-] | 79 | 62
CC(=O)Nc1cccc(C(=O)C[n+]2ccn(C)c2)c1.[Br-] | 109 | 100
COC(=O)Cn1cc[n+](CC(=O)c2ccccc2)c1.[Br-] | 84 | 89
COc1ccc(C(=O)C[n+]2ccn(C)c2)cc1.[Br-] | 77 | 70
CC(C(=O)c1ccccc1)[n+]1ccn(C)c1.[Br-] (stereo not drawn) | 61 | 70
Cn1cc[n+](CC(=O)c2ccc(C(N)=O)cc2)c1.[Br-] | 95 | 100
COc1cccc(C(=O)Cn2ccn(C)c2=O)c1 | 103 | 101
Cc1ccc(C(=O)C[n+]2ccn(C)c2)cc1.[Br-] | 53 | 57
CCCOc1cccc(C(=O)C[n+]2ccn(C)c2)c1.[Br-] | 72 | 63
Cc1ccc(C(=O)Cn2ccc[n+]2C)cc1.[Br-] | 82 | 83
CC(=O)C[n+]1ccn(-c2ccccc2)c1.[Cl-] | 109 | 105
Cn1cc[n+](CC(=O)c2cccc(C(F)(F)F)c2)c1.[I-] | 97 | 95
CCOc1ccc(C(=O)C[n+]2ccn(C)c2)cc1.[Br-] | 104 | 103
COc1cccc(C(=O)C[n+]2ccn(C)c2SC(C)C)c1.[Br-] | 121 | 101
COc1cccc(C(=O)CC[n+]2ccn(C)c2)c1.[I-] | 94 | 91
Cc1ccc(C(=O)C[n+]2cn(C)c(-c3ccccc3)c2-c2ccccc2)cc1.[Br-] | 105 | 102
CO/N=C(/C[n+]1ccn(C)c1)c1ccc(C)cc1.[I-] | 81 | 86
Cn1cc[n+](CC(=O)c2ccccc2F)c1.[Br-] | 99 | 91
Cn1cc[n+](CC(=O)c2ccco2)c1.[Br-] | 92 | 72
Cn1cc[n+](CC(=O)c2ccc(O)c(O)c2)c1.[Cl-] | 107 | 108

Structure (SMILES) | Blood glucose (Mus musculus [1]) [%] | Blood glucose (Mus musculus [2]) [%]
Cc1ccc(C(=O)C[n+]2ccn(C)c2)cc1C.[Br-] | 95 | 83
Cc1cc[n+](CC(=O)c2ccccc2)cc1.[Br-] | 103 | 105
Br.O=C(Cn1ccnc1)c1ccccc1 | 90 | 103
COc1cccc(C(=O)C[n+]2ccn(C)c2)c1OC.[Br-] | 88 | 83
COc1cccc(C(=O)Cn2ccn(C)c2=S)c1 | 80 | 99
Cc1ccc(S(=O)(=O)[O-])cc1.Cn1cc[n+](CC(=O)c2cccc(O)c2)c1 | 87 | 93
Cn1cc[n+](CC(=O)c2cccc(Cl)c2)c1.[Br-] | 112 | 107
Cn1cc[n+](CC(=O)c2cccc3ccccc23)c1.[Br-] | 110 | 90
Cn1cc[n+](CC(=O)c2ccc(-c3ccccc3)cc2)c1.[Br-] | 103 | 103
COc1cccc(C(=O)Cn2ccnc2)c1 | 121 | 110
COc1ccccc1C(=O)C[n+]1ccn(C)c1.[Br-] | 97 | 90
COc1cccc(C(=O)C[N+]2=CN(C)CC2)c1.[Br-] | 97 | 81
COc1cccc(C(O)C[n+]2ccn(C)c2)c1.[I-] (stereo not drawn) | 103 | 106
Cc1ccc(C(=O)C[n+]2ccccn2)cc1.[Br-] | 111 | 105
Cc1cc(C)c(C(=O)C[n+]2ccn(C)c2)c(C)c1.[Br-] | 97 | 94
CCCn1cc[n+](CC(=O)c2ccccc2)c1.[Cl-] | 79 | 79
COc1cccc(C(=O)C[n+]2ccn(C)c2)c1.[Br-] | 72 | 58
CCOc1cccc(C(=O)C[n+]2ccn(C)c2)c1.[Br-] | 64 | 63
Cc1ccc(C(=O)C[n+]2csc3ccccc32)cc1.[Br-] | 108 | 106

From ChEMBL document CHEMBL1124352, “Oral hypoglycemic agents. Discovery and structure-activity relationships of phenacylimidazolium halides” (1989)
